In ChEMBL document CHEMBL1144103, “Biologically active secondary metabolites from fungi. 12.(1) oidiolactones A-F, labdane diterpene derivatives isolated from oidiodendron truncata” (1999):

Tests used:
Format in all cases: functional
[Chlorella] fusca = Herbicidal activity against Chlorella fusca at 10 mg/mL by agar diffusion test; conditions: Scenedesmus fuscus; read-out: IZ
In short: (§1)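 Agar diffusion test. Activity is scored on a 1-4 scale by the radius of the inhibition zone: 1-10 mm = 1, 10-20 mm = 2, 20-30 mm = 3, 30-40 mm = 4.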

Priestia megaterium = assay: Antibacterial activity against Bacillus megaterium at 10 mg/mL by agar diffusion test; conditions: read-out: IZ; in short: as §1
Lepidium sativum = assay: Herbicidal activity against Lepidium sativum assessed as growth inhibition at 10 mg/mL relative to control
[1] = test system: Aspergillus pseudoglaucus; assay: Antifungal activity against Eurotium repens at 10 mg/mL by agar diffusion test; conditions: read-out: IZ; in short: as §1
Mycotypha microspora = assay: Antifungal activity against Mycotypha microspora at 10 mg/mL by agar diffusion test; conditions: read-out: IZ; in short: as §1
Escherichia coli = assay: Antibacterial activity against Escherichia coli at 10 mg/mL by agar diffusion test; conditions: read-out: IZ; in short: as §1
Lemna minor = assay: Herbicidal activity against Lemna minor assessed as growth inhibition at 10 mg/mL after 1 and 6 days relative to control
In short: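 Lemna minor growth inhibition. 10 mg of sample is dissolved in 0.05 mL MeOH plus 0.05 mL acetone and added to 10 mL test medium (growth medium without sucrose) in 5 cm Petri dishes, each holding 15 plants. Plants are scored after 1 and 6 days.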

Microbotryum violaceum = assay: Antifungal activity against Ustilago violacea at 10 mg/mL by agar diffusion test; conditions: read-out: IZ; in short: as §1

Structure (SMILES) | zone of inhibition at 10000 µg/mL ([Chlorella] fusca) [mm] | zone of inhibition at 10000 µg/mL (Priestia megaterium) [mm] | inhibition at 10000 µg/mL (Lepidium sativum) [%] | zone of inhibition at 10000 µg/mL [1] [mm] | zone of inhibition at 10000 µg/mL (Mycotypha microspora) [mm] | zone of inhibition at 10000 µg/mL (Escherichia coli) [mm] | inhibition at 10000 µg/mL (Lemna minor) [%] | zone of inhibition at 10000 µg/mL (Microbotryum violaceum) [mm]
CO[C@H]1OC(=O)C=C2[C@@]13O[C@@H]3[C@H]1OC(=O)[C@@]3(C)CCC[C@@]2(C)[C@@H]13 | 10 | 1 | 100 | 1 | 1 | 0 | > 90 | 10
C[C@@]12CCC[C@]3(C)C4=CC(=O)O[C@@H](O)[C@]45O[C@@H]5[C@@H](OC1=O)[C@@H]23 [OIDIOLACTONE D] | 1 | 0 | – | 1 | 1 | 0 | – | 1
C[C@]12CCC[C@](C)(C(=O)O)[C@@H]1C=C[C@]1(O)COC(=O)C[C@H]21 [OIDIOLACTONE E] | 1 | 0 | – | 1 | 0 | 0 | – | 1
CO[C@H]1OC(=O)C=C2C1=C[C@H]1OC(=O)[C@@]3(C)CCC[C@@]2(C)[C@@H]13 | 20 | 1 | – | – | – | – | – | 30
